Where a name gives a salt, the structure may show the parent alone.
Key:
[1] = biological target: T1, granuphilin C2A domain (Homo sapiens, UniProt Q96C24); assay: Membrane dissociation kinetics on rapid addition of high IP6; format: binding; conditions: 8 mM IP6 rapidly added; biexponential
T1 sequence (Q96C24 352-488): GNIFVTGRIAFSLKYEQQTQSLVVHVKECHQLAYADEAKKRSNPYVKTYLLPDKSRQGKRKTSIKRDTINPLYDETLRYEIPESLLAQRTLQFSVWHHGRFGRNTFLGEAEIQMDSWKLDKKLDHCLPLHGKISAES

[2] = biological target: T2, granuphilin C2B domain (Homo sapiens, UniProt Q96C24); assay: FRET competition binding assay: IP6 titrated into vesicle-bound C2B
Summary of the method: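 Human C2B domain (Glu487–Leu671, E. coli-expressed, freed from GST by thrombin) at 1 μM, premixed with liposomes (125 μM total accessible lipid) in 140 mM KCl, […], 0.5 mM MgCl2, 25 mM HEPES pH 7.4 with 100 μM EDTA, 25 °C. IP6 titrated; acceptor emission at 520 nm (excitation 284 nm, 10-s average), dilution-corrected, lipid-only blank subtracted.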

[3] = biological target: T1, granuphilin C2A domain; assay: Intrinsic Trp fluorescence titration of IP6 or IP3 into free C2A domain; format: binding
[4] = biological target: T2, granuphilin C2B domain; assay: Qualitative reversal of protein-to-membrane FRET by IP6; format: binding; conditions: 8 mM IP6, all lipid compositions tested
Summary of the method: (§1)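 Emission spectra recorded at 25 °C (excitation 284 nm) of vesicles bearing dansyl-PE acceptor (125 μM total accessible lipid) in KCl/NaCl/MgCl2/HEPES pH 7.4 buffer with 100 μM EDTA or 1 mM CaCl2. […] Each addition followed by 40 s stirred equilibration. Dansyl emission near 510 nm read; spectra dilution-corrected.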

[5] = biological target: T1, granuphilin C2A domain; assay: FRET competition binding assay: IP6 titrated into vesicle-bound C2A; conditions: 125 μM accessible lipid, 1 μM C2A
[6] = biological target: T1, granuphilin C2A domain; assay: Qualitative reversal of protein-to-membrane FRET by IP6; format: binding; conditions: 8 mM IP6, all lipid compositions tested
Summary of the method: as §1

[7] = Qualitative protein-to-membrane FRET; format: binding; conditions: 1 μM domain, 125 μM total accessible lipid
Summary of the method: as §1

[8] = Qualitative protein-to-membrane FRET; format: binding; conditions: 1 μM domain, 125 μM total accessible lipid; remark: listed apart in the source
Summary of the method: as §1

[9] = Stopped-flow FRET association and dissociation kinetics; format: binding; conditions: 0.3 μM protein, 75 μM total accessible lipid
Summary of the method: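 Stopped-flow measurements at 25 °C in assay buffer with 100 μM EDTA; excitation 284 nm, dansyl emission through a 475-nm longpass filter, first 1 ms discarded. For association, 0.3 μM domain was mixed with liposomes (75 μM total accessible lipid, after mixing), and a single-exponential fit gave kobs. For dissociation, pre-bound complexes were mixed with equal volume of 4-fold excess unlabeled vesicles, and an exponential decay fit gave koff. kon was derived from kobs and koff; ≥3 replicates.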

[10] = Qualitative protein-to-membrane FRET; format: binding; conditions: 1 μM domain, 125 μM total accessible lipid; remark: listed apart in the source
Summary of the method: as §1

[11] = Qualitative protein-to-membrane FRET; format: binding; conditions: PS and PI replaced with PG; 1 μM domain
Summary of the method: as §1

[12] = Stopped-flow FRET association and dissociation kinetics; format: binding; conditions: 0.3 μM protein, 75 μM total accessible lipid; remark: listed apart in the source
Summary of the method: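 Association run by stopped-flow at 25 °C in assay buffer with 100 μM EDTA: 0.3 μM domain rapidly mixed with liposomes (75 μM total accessible lipid, after mixing). Excitation 284 nm, dansyl emission through a 475-nm longpass filter, data within 1 ms dead time discarded. Single-exponential fit gives kobs; traces averaged over 9–12 mixing events, ≥3 replicates.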

For O=P(O)(O)O[C@H]1[C@H](OP(=O)(O)O)[C@@H](OP(=O)(O)O)[C@H](OP(=O)(O)O)[C@@H](OP(=O)(O)O)[C@H]1OP(=O)(O)O [IP6, D-myo-inositol 1,2,3,4,5,6,-hexakisphosphate dodecasodium salt], the “fold faster dissociation kinetics than by approach to equilibrium method” value [1] was ~ 100 fold, the IC50 [2] was 21 ± 3 µM and the Ki [2] was 1.9 ± 0.5 µM. For the same molecule, the Ki [3] was 1.8 ± 0.1 µM, the “reversal of protein-to-membrane FRET (dansyl emission at 512 nm)” value [4] was “completely reversed” and the IC50 ([5]; PC/PG/dPE vesicles) was 11 ± 1 µM. It also gave an IC50 ([5]; PC/PI/dPE vesicles) of 5 ± 1 µM, an IC50 ([5]; PC/PS/dPE vesicles) of 10 ± 1 µM and an IC50 ([5]; PM(+)PIP2 vesicles, 100 μM EDTA) of 1600 ± 200 µM. For the same molecule, the IC50 ([5]; PM(+)PIP3 vesicles) was 1100 ± 100 µM, the IC50 ([5]; PM(−)PIPx vesicles) was 37 ± 6 µM and the “reversal of protein-to-membrane FRET (dansyl emission at 512 nm)” value [6] was “completely reversed”.

With O=P(O)(O)O[C@@H]1[C@H](O)[C@H](O)[C@@H](OP(=O)(O)O)[C@H](OP(=O)(O)O)[C@H]1O [IP3, D-myo-inositol-1,4,5-triphosphate tripotassium salt] the Ki [3] was 80 ± 30 µM and the “fold less tight binding of IP3 than IP6 to C2A” value [3] was ~ 40 fold.

B1: C2A: human granuphilin C2A domain (Gly352 – Ser488) with C-terminal His6 tag, expressed in E. coli (protein, UniProt Q96C24 352-488, looked up, fragment)
chain: T1 sequence (Q96C24 352-488)
modifications: C2A domain C-terminal His6 tag
With B1 the “protein-to-membrane FRET (dPE emission) on protein addition” value (shortened to “protein-to-membrane FRET (dPE emission)”) [7] was “FRET was observed”, the “protein-to-membrane FRET (dPE emission)” value [8] was “increase in dPE emission” and the kobs for association [9] was 150 ± 20 s⁻¹. The “protein-to-membrane FRET (dPE emission)” value [10] was “increase in dPE emission”, the “protein-to-membrane FRET (dPE emission)” value [11] was “Binding was restored” and the kobs for association [12] was 190 ± 30 s⁻¹.

Reference: article PMC4085138 (Chemistry and physics of lipids, 2013)
